Test results as given in ChEMBL document CHEMBL4007439, “Design, Synthesis, and Evaluation of a Novel Series of Oxadiazine Gamma Secretase Modulators for Familial Alzheimer's Disease” (J Med Chem, 2017).
Calls of active or inactive are those of the source. The calls are words filed in the database; no cut-off is given here.

What was measured:
[1] = Modulation of gamma-secretase in human H4 cells expressing human APP751 assessed as inhibition of amyloid beta 42 production incubated overnight by sandwich ELISA; type: cell-based
In short: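 Aβ42 EC50 in H4 cells overexpressing WT human APP751; each value is the average of n > 2 assays, each run in duplicate.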

[2] = tested on: Mus musculus; assay: Reduction in amyloid beta 42 levels in mouse brain at 30 mg/kg, po measured at 6 hrs post dose by ELISA; type: functional
In short: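 Single oral dose of 30 mg/kg; brain (mouse, rat) and rat CSF Aβ42 and Aβ37 measured 6 h post-dose, expressed relative to vehicle; total and free brain drug levels and brain:plasma ratio taken at the same time.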

[3] = Unbound intrinsic clearance in rat hepatocytes; type: ADME, cell-based, Hepatocyte
[4] = Modulation of gamma-secretase (unknown origin); set-up: species or system Homo sapiens

Row | Compound | EC50 ([1]; Homo sapiens) [nM] | CL free [3] [L/h/kg] | also measured
1 | COc1nc(C2=NOC[C@H](COc3ccc(F)cc3C)N2)ccc1-c1cnc(C)s1 | 1270 |  | 
2 | COc1cc(C2=NOC[C@H](COc3ccc(F)cc3C)N2)ccc1-n1cnc(C)c1 | 230 |  | Activity [2]: inactive
3 | COc1nc(C2=NOCC3CN(c4ccc(Cl)cc4C(F)(F)F)CCN23)ccc1-n1cnc(C)c1 (single isomer, unassigned; (+)) |  |  | EC50 [1]: 64 nM
4 | COc1nc(C2=NOC[C@H](COc3ccc(F)cc3C)N2)ccc1-n1cnc(Cl)c1 | 72 | 246.3 | 
5 | COc1nc(C2=NOC[C@H](COc3ccc(F)cc3C)N2)ccc1-c1ccnc(C)c1 | 98 | 195.5 | 
6 | COc1cc(N2CCC(C(=O)N3CCC[C@@H](Oc4ccc(Cl)cc4C(F)(F)F)C3)CC2)ccn1 |  |  | EC50 [4]: 35 nM
7 | COc1nc(C2=NOC[C@H](COc3ccc(F)cc3C)N2)ccc1-c1cnn(C)c1 | 604 |  | 
8 | COc1nc(C2=NOC[C@H](COc3ccc(F)cc3C)N2)ccc1-c1ocnc1C | 1360 |  | 
9 | COc1nc(C2=NOC[C@H](COc3ccc(Cl)cc3C(F)(F)F)N2)ccc1-n1cnc(C)c1 | 27 | 229.8 | Activity [2]: inactive
10 | COc1nc(C2=NOC[C@@H]3[C@H](Oc4ccc(F)cc4C)CCCN23)ccc1-n1cnc(C)c1 | 197 |  | 
11 | COc1nc(C2=NOC[C@H](COc3ccc(F)cc3C)N2)ccc1-n1cnc(C)c1 | 51 | 114.4 | 
